From ChEMBL document CHEMBL4680195, “Negative allosteric modulators of the GluN2B NMDA receptor with phenylethylamine structure embedded in ring-expanded and ring-contracted scaffolds” (Eur J Med Chem, 2020)

Tests used:
[1] = target: Glutamate receptor ionotropic, NMDA 2B (Homo sapiens, UniProt Q05586+Q13224); assay: Displacement of [3H]ifenprodil from human GluN2B expressed in mouse L(tk-) cell membranes co-expressing GluN1a incubated for 2 hrs by scintillation counting method; parameters: species or system L-M(TK-), Cell membrane
Chain of Glutamate receptor ionotropic, NMDA 2B (Q13224 whole entry, one chain of several): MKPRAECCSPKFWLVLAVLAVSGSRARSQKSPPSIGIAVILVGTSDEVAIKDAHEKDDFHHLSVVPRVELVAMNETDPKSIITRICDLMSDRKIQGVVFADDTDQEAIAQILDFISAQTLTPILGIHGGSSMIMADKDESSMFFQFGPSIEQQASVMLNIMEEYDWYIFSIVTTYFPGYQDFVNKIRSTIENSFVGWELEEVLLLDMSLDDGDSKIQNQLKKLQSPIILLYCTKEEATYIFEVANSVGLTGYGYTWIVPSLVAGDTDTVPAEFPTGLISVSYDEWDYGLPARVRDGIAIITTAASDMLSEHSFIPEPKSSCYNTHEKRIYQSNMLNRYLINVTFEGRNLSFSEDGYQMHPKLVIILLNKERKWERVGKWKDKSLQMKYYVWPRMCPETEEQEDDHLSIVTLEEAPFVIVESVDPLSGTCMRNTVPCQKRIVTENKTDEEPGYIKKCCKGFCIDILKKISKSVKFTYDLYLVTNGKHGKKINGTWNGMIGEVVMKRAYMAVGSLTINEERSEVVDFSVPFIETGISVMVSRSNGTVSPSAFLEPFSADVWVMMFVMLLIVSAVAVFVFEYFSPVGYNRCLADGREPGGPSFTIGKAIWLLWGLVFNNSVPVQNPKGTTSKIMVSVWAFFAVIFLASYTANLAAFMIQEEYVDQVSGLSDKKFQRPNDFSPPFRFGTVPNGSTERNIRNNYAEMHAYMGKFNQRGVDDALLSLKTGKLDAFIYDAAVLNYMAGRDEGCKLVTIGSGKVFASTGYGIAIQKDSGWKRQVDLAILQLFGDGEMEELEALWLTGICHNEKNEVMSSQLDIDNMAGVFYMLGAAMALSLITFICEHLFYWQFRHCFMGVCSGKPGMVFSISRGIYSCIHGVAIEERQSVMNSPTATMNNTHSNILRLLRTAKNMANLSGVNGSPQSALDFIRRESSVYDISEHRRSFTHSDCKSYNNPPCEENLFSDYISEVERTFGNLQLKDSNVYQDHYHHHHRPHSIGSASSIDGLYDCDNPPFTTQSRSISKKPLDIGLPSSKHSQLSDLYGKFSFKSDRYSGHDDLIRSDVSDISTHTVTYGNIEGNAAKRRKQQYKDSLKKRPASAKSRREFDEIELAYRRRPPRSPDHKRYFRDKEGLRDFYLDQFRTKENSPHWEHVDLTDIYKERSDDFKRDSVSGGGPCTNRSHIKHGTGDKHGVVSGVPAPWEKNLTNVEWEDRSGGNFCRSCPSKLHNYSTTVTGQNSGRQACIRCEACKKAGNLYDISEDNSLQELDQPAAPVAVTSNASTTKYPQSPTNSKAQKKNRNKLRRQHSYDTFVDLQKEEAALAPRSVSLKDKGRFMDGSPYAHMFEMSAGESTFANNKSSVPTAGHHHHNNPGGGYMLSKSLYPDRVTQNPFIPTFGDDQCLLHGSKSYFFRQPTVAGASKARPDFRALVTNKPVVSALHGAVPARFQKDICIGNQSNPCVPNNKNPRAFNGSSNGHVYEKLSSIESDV

[2] = target: Sigma non-opioid intracellular receptor 1 (Cavia porcellus, UniProt Q60492); assay: Displacement of [3H]-(+)-pentazocine from Sigma1 receptor in guinea pig cortex membranes incubated for 120 mins by scintillation counting method; assay type: cell membranes, Membrane
Chain of Sigma non-opioid intracellular receptor 1 (Q60492 whole entry): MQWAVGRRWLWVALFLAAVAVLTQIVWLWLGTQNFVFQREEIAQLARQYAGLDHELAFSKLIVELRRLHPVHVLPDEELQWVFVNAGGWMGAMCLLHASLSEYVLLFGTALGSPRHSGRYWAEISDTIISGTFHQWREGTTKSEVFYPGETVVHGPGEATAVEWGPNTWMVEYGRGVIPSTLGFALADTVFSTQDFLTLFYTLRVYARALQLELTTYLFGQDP

[3] = target: T1, Sigma intracellular receptor 2 (Rattus norvegicus, UniProt Q5U3Y7); assay: Displacement of [3H]DTG from sigma 2 receptor in rat liver membranes incubated for 120 mins by scintillation counting method; assay type: cell membranes, Membrane
T1 sequence (Q5U3Y7 whole entry): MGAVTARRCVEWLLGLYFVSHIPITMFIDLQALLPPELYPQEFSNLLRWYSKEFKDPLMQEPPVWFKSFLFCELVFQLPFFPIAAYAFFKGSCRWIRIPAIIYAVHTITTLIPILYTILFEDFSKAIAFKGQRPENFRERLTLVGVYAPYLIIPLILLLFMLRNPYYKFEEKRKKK

[4] = Cytoprotective activity against glutamate/glycine-induced cell death in mouse L-M(TK-) cells assessed as increase in cell viability incubated for 30 mins followed by glutamate/glycine stimulation and measured after 6 hrs by LDH assay; assay type: functional, cell-based
Outline: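 Mouse L(tk-) fibroblasts stably carrying dexamethasone-inducible GluN1a and GluN2B vectors (1:5 ratio). Cells preincubated with test compound in DMEM, at least in triplicate, 30 min at 37 °C. Then glutamate/glycine (each 20 µM, stock added) added and incubated 6 h at 37 °C. LDH released into the supernatant read at 485 nm after 45 min at 37 °C. Buffer in place of ligand gave total LDH. (S)-ketamine 4 × 10⁻⁵ mol/L was the positive control.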

[5] = Cytoprotective activity against glutamate/glycine-induced cell death in mouse L-M(TK-) cells assessed as increase in cell viability at 10 uM incubated for 30 mins followed by glutamate/glycine stimulation and measured after 6 hrs by LDH assay relative to control; assay type: functional; details: time 6.5 hrs
Outline: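 Mouse L(tk-) fibroblasts stably carrying dexamethasone-inducible GluN1a and GluN2B vectors (1:5). Wells blocked with DMEM containing 1% BSA, then given test compound, at least triplicate, 30 min at 37 °C. Glutamate/glycine solution then added, 6 h at 37 °C. LDH in supernatant read with diaphorase/lactate/NAD+/iodonitrotetrazolium mix, 45 min at 37 °C, absorbance 485 nm. Buffer gave total LDH; (S)-ketamine 4 × 10^-5 mol/L was positive control.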

[6] = target: Glutamate receptor ionotropic, NMDA 2B (Rattus norvegicus) (UniProt Q00960); assay: Negative allosteric inhibition of rat GluN2B expressed in Oocytes co-expressing GluN1a at 1 uM at -70 mV holding potential by two electrode voltage-clamp assay relative to control; details: filed as negative allosteric modulator
Chain of Glutamate receptor ionotropic, NMDA 2B (Rattus norvegicus) (Q00960 whole entry, looked up): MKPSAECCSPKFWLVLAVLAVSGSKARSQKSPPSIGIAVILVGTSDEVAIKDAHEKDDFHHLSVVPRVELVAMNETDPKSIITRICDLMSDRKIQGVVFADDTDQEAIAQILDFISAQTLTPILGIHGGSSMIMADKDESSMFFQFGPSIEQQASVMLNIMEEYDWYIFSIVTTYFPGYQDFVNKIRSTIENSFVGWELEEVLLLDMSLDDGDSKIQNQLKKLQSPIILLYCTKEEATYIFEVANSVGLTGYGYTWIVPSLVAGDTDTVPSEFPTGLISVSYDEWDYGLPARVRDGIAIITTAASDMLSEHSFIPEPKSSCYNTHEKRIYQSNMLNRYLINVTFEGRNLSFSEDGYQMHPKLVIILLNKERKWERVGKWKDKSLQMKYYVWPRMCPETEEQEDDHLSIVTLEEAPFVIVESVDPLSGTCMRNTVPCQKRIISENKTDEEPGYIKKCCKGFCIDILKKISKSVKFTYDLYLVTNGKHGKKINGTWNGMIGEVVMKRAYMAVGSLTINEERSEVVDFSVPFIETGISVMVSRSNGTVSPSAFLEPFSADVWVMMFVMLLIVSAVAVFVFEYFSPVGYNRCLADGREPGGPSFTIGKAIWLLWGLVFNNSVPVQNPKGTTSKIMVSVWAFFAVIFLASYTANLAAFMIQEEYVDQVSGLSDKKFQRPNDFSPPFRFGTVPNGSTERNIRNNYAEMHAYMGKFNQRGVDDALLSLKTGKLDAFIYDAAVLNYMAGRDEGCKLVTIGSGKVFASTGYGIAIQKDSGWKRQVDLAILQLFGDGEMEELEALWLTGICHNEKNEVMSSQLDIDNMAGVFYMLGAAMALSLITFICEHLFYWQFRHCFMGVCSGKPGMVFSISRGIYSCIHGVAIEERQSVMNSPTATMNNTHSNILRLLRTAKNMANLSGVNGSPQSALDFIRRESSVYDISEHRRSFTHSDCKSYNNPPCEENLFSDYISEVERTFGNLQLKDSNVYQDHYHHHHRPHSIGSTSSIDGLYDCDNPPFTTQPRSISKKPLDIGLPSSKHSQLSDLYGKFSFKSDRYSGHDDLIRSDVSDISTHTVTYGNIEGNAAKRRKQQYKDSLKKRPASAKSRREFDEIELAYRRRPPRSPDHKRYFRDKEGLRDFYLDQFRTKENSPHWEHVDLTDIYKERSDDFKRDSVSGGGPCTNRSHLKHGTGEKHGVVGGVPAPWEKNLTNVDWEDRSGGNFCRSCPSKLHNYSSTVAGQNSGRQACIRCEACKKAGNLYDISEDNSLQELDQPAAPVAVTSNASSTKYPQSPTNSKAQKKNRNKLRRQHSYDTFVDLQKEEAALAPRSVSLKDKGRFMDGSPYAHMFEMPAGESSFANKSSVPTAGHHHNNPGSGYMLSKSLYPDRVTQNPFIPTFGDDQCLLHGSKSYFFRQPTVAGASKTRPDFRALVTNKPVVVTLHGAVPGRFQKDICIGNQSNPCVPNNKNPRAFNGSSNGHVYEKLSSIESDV

[7] = target: Glutamate receptor ionotropic, NMDA 2B (Rattus norvegicus) (UniProt Q00960); assay: Negative allosteric inhibition of rat GluN2B expressed in Oocytes co-expressing GluN1a at 10 uM at -70 mV holding potential by two electrode voltage-clamp assay relative to control; details: filed as negative allosteric modulator
[8] = target: Sigma intracellular receptor 2 (Homo sapiens, UniProt Q5BJF2); assay: Binding affinity to Sigma 2 receptor (unknown origin)
Chain of Sigma intracellular receptor 2 (Homo sapiens, UniProt Q5BJF2) (Q5BJF2 whole entry): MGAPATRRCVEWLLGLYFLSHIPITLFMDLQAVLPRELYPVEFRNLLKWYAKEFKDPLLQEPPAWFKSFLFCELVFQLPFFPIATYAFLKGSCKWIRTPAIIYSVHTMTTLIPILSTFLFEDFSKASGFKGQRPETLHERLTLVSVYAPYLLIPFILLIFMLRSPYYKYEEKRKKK

Compound	Ki [1] [µM]	Ki [2] [µM]	Ki [3] [µM]	IC50 [4] [µM]	Activity [5] [%]	inhibition [6] [%]	inhibition [7] [%]	Ki [8] [µM]
c1ccc(CCCN2CCCc3ccccc3CC2)cc1	0.036	0.017	0.178	7.8	–	–	–	–
c1ccc(CCNC2CCc3ccccc3C2)cc1 (centres undefined)	0.237	0.051	0.07	–	–	–	–	–
c1ccc(CCCCNC2CCc3ccccc3C2)cc1 (centres undefined)	0.266	0.046	0.05	–	–	–	–	–
c1ccc(C2CCN(C3Cc4ccccc4C3)CC2)cc1	0.0045	0.044	0.025	–	–	–	–	–
CC(C(O)c1ccc(O)cc1)N1CCC(Cc2ccccc2)CC1 (centres undefined) [IFENPRODIL]	–	–	–	0.59	–	–	–	–
c1ccc(CCCCNC2Cc3ccccc3C2)cc1	0.066	0.031	0.15	–	–	–	–	–
c1ccc(CCNC2Cc3ccccc3C2)cc1	0.455	0.168	0.694	–	–	–	–	–
c1ccc(CCCNC2CCc3ccccc3CC2)cc1	–	–	–	–	29	–	–	–
c1ccc(CC2CCN(C3CCc4ccccc4C3)CC2)cc1 (centres undefined)	0.008	0.006	0.0021	–	–	–	–	–
c1ccc(CC2CCN(C3Cc4ccccc4C3)CC2)cc1	0.0032	0.051	0.028	–	7	–	–	–
c1ccc(CNC2CCc3ccccc3C2)cc1 (centres undefined)	4	0.285	0.065	–	–	–	–	–
c1ccc(CCCCN2CCCc3ccccc3CC2)cc1	0.032	0.022	0.05	0.89	–	8	60	–
c1ccc(C2CCN(C3CCc4ccccc4C3)CC2)cc1 (centres undefined)	0.0084	0.0019	0.0029	–	–	–	–	–
c1ccc(CCCNC2Cc3ccccc3C2)cc1	0.117	0.058	0.038	–	31	–	–	–
c1ccc(CCCNC2CCc3ccccc3C2)cc1 (centres undefined)	0.163	0.059	0.029	–	30	–	–	–
Oc1ccc2c(c1)CCN(CCCCc1ccccc1)CC2O (centres undefined)	–	–	–	–	–	–	–	> 10
